Test results: ChEMBL document CHEMBL3272249, “Esters of N-tert-butylarterenol. Long-acting new bronchodilators with reduced cardiac effects” (J Med Chem, 1976)

Tests used:
Canis familiaris [1] = assay: Bronchodilator activity in dog assessed as time of inhibition of carbachol or histamine-induced bronchoconstriction at 5 to 10 mg/kg, iv relative to control; format: functional, Canis lupus familiaris; conditions: dose mg/kg 5-10
Procedure, shortened: (§1)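 Anesthetized dogs with an airway cannula and a nonbreathing valve. Bronchoconstriction was induced by iv carbachol (2–4 μg/kg) or histamine diphosphate (20–50 μg/kg) and read as change in airway pressure by transducer. Each compound was tested against both agonists in different dogs, and the results were combined and averaged. Effect is % inhibition of control constriction, with at least three dogs per dose. Drugs were dissolved fresh in distilled water, diluted in saline and kept on ice.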

Canis familiaris [2] = assay: Bronchodilator activity in dog assessed as degree of inhibition of carbachol or histamine-induced bronchoconstriction at 5 to 10 mg/kg, iv relative to control; format: functional, Canis lupus familiaris; conditions: dose mg/kg 5-10
Procedure, shortened: (§2)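 Anesthetized dogs, trachea cannulated with a nonbreathing valve. Bronchoconstriction induced by iv carbachol (2–4 μg/kg) or histamine diphosphate (20–50 μg/kg) in separate animals, and airway pressure recorded by transducer. Drug stocks were made fresh in distilled water, diluted in saline and kept on ice. Read-out was percent inhibition of control constriction, averaged over at least three dogs per dose at the higher dose. Carbachol and histamine data were combined.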

Canis familiaris [3] = assay: Bronchodilator activity in dog assessed as time of inhibition of carbachol or histamine-induced bronchoconstriction at 5 mg/kg, iv relative to control; format: functional, Canis lupus familiaris; procedure, shortened: as §1
Canis familiaris [4] = assay: Bronchodilator activity in dog assessed as degree of inhibition of carbachol or histamine-induced bronchoconstriction at 5 mg/kg, iv relative to control; format: functional; conditions: Canis lupus familiaris; procedure, shortened: as §2
Canis familiaris [5] = assay: Bronchodilator activity in dog assessed as degree of inhibition of carbachol or histamine-induced bronchoconstriction at 440 to 880 mg/kg, it relative to control; format: functional, Canis lupus familiaris; conditions: dose mg/kg 440-880; route endotracheal; procedure, shortened: as §2
Canis familiaris [6] = assay: Bronchodilator activity in dog assessed as time of inhibition of carbachol or histamine-induced bronchoconstriction at 440 to 880 mg/kg, it relative to control; format: functional, Canis lupus familiaris; conditions: dose mg/kg 440-880; route endotracheal; procedure, shortened: as §1
Canis familiaris [7] = assay: Cardiotoxicity in spontaneously respiring dog assessed as degree of increase in heart rate at 5 to 10 mg/kg, iv relative to control; format: toxicity, organism-based, Canis lupus familiaris; design: dose 5-10 mg/kg, route intravenous; conditions: in vivo
Procedure, shortened: (§3)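 Anesthetized, spontaneously respiring dogs. Heart rate was taken from a lead II EKG, and blood pressure from the right femoral artery by transducer. The increase in heart rate (beats/min) was scored on a graded scale with more than 4 dogs per dose, and its duration was recorded. Drugs were dissolved fresh in distilled water, diluted in physiological saline and kept on ice.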

Canis familiaris [8] = assay: Cardiotoxicity in spontaneously respiring dog assessed as time of increase in heart rate at 5 to 10 mg/kg, iv relative to control; format: toxicity, organism-based, Canis lupus familiaris; design: dose 5-10 mg/kg, route intravenous; conditions: in vivo; procedure, shortened: as §3
Canis familiaris [9] = assay: Cardiotoxicity in spontaneously respiring dog assessed as time of increase in heart rate at 200 to 400 mg/kg, id relative to control; format: toxicity, organism-based, Canis lupus familiaris; design: dose 200-400 mg/kg, route intraduodenal; conditions: in vivo, other; procedure, shortened: as §3
Canis familiaris [10] = assay: Bronchodilator activity in dog assessed as time of inhibition of carbachol or histamine-induced bronchoconstriction at 4 to 8 mg/kg, iv relative to control; format: functional, Canis lupus familiaris; conditions: dose mg/kg 4-8
Procedure, shortened: (§4)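 Dog airway model: anesthetized, cannulated via a nonbreathing valve, with airway pressure changes recorded after iv carbachol (2–4 μg/kg) or histamine diphosphate (20–50 μg/kg) challenge, each agonist in different animals. Compounds were given iv, intraduodenally or intratracheally from fresh aqueous stocks diluted in saline. Duration (h) of inhibition of induced bronchoconstriction was followed, and the two agonist datasets were pooled.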

Canis familiaris [11] = assay: Bronchodilator activity in dog assessed as degree of inhibition of carbachol or histamine-induced bronchoconstriction at 200 to 400 mg/kg, id relative to control; format: functional, Canis lupus familiaris; conditions: dose mg/kg 200-400; route intraduodenal; procedure, shortened: as §2
Canis familiaris [12] = assay: Cardiotoxicity in spontaneously respiring dog assessed as time of increase in heart rate at 4 to 8 mg/kg, iv relative to control; format: toxicity, organism-based, Canis lupus familiaris; design: dose 4-8 mg/kg, route intravenous; conditions: in vivo; procedure, shortened: as §3
Canis familiaris [13] = assay: Bronchodilator activity in dog assessed as time of inhibition of carbachol or histamine-induced bronchoconstriction at 200 to 400 mg/kg, id relative to control; format: functional, Canis lupus familiaris; conditions: dose mg/kg 200-400; route intraduodenal; procedure, shortened: as §4
Canis familiaris [14] = assay: Bronchodilator activity in dog assessed as degree of inhibition of carbachol or histamine-induced bronchoconstriction at 4 to 8 mg/kg, iv relative to control; format: functional, Canis lupus familiaris; conditions: dose mg/kg 4-8; procedure, shortened: as §2
Canis familiaris [15] = assay: Bronchodilator activity in dog assessed as time of inhibition of carbachol or histamine-induced bronchoconstriction at 400 to 800 mg/kg, it relative to control; format: functional, Canis lupus familiaris; conditions: dose mg/kg 400-800; route endotracheal; procedure, shortened: as §4
Canis familiaris [16] = assay: Cardiotoxicity in spontaneously respiring dog assessed as degree of increase in heart rate at 200 to 400 mg/kg, id relative to control; format: toxicity, organism-based, Canis lupus familiaris; design: dose 200-400 mg/kg, route intraduodenal; conditions: in vivo, other; procedure, shortened: as §3
Canis familiaris [17] = assay: Cardiotoxicity in spontaneously respiring dog assessed as degree of increase in heart rate at 4 to 8 mg/kg, iv relative to control; format: toxicity, organism-based, Canis lupus familiaris; design: dose 4-8 mg/kg, route intravenous; conditions: in vivo; procedure, shortened: as §3
Canis familiaris [18] = assay: Bronchodilator activity in dog assessed as degree of inhibition of carbachol or histamine-induced bronchoconstriction at 400 to 800 mg/kg, it relative to control; format: functional, Canis lupus familiaris; conditions: dose mg/kg 400-800; route endotracheal; procedure, shortened: as §2
Canis familiaris [19] = assay: Cardiotoxicity in spontaneously respiring dog assessed as time of increase in heart rate at 10 to 20 mg/kg, iv relative to control; format: toxicity, organism-based, Canis lupus familiaris; design: dose 10-20 mg/kg, route intravenous; conditions: in vivo
Procedure, shortened: (§5)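 Anesthetized, spontaneously respiring dogs. Heart rate monitored by lead II EKG; blood pressure from right femoral artery by pressure transducer. Rise in heart rate (beats/min) scored ±=5-15, +=20-40, ++=40-60, +++=>60, n>4/dose; duration of the rise in h. Drug stocks freshly made in distilled water, diluted in physiological saline, kept on ice.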

Canis familiaris [20] = assay: Cardiotoxicity in spontaneously respiring dog assessed as degree of increase in heart rate at 10 to 20 mg/kg, iv relative to control; format: toxicity, organism-based, Canis lupus familiaris; design: dose 10-20 mg/kg, route intravenous; conditions: in vivo; procedure, shortened: as §5
Canis familiaris [21] = assay: Bronchodilator activity in dog assessed as degree of inhibition of carbachol or histamine-induced bronchoconstriction at 10 to 20 mg/kg, iv relative to control; format: functional, Canis lupus familiaris; conditions: dose mg/kg 10-20
Procedure, shortened: (§6)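 Dog with airway cannulated through a nonbreathing valve. Bronchoconstriction induced by iv carbachol (2–4 µg/kg) or histamine diphosphate (20–50 µg/kg); airway pressure recorded by pressure transducer. Each compound tested against both agonists in different animals, and results were combined and averaged. Bronchodilation = % inhibition of control constriction; degree scored as +, ++, +++ (20-45, 45-70, >70%) from higher dose, ≥3 dogs/dose; duration in h.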

Canis familiaris [22] = assay: Bronchodilator activity in dog assessed as time of inhibition of carbachol or histamine-induced bronchoconstriction at 10 to 20 mg/kg, iv relative to control; format: functional, Canis lupus familiaris; conditions: dose mg/kg 10-20; procedure, shortened: as §6
Canis familiaris [23] = assay: Bronchodilator activity in dog assessed as degree of inhibition of carbachol or histamine-induced bronchoconstriction at 50 to 100 mg/kg, iv relative to control; format: functional, Canis lupus familiaris; conditions: dose mg/kg 50-100; procedure, shortened: as §2
Canis familiaris [24] = assay: Cardiotoxicity in spontaneously respiring dog assessed as degree of increase in heart rate at 50 to 100 mg/kg, iv relative to control; format: toxicity, organism-based, Canis lupus familiaris; design: dose 50-100 mg/kg, route intravenous; conditions: in vivo; procedure, shortened: as §3
Canis familiaris [25] = assay: Cardiotoxicity in spontaneously respiring dog assessed as time of increase in heart rate at 50 to 100 mg/kg, iv relative to control; format: toxicity, organism-based, Canis lupus familiaris; design: dose 50-100 mg/kg, route intravenous; conditions: in vivo
Procedure, shortened: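 Anesthetized, spontaneously respiring dogs. Heart rate monitored by lead II EKG, with blood pressure taken from the right femoral artery by pressure transducer and recorded on a polygraph. Drug stocks made fresh in distilled water, diluted in physiological saline and kept on ice. Dosing was iv, id or it as listed. The duration of the heart-rate increase was recorded in h, with more than 4 dogs per dose.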

Canis familiaris [26] = assay: Bronchodilator activity in dog assessed as time of inhibition of carbachol or histamine-induced bronchoconstriction at 50 to 100 mg/kg, iv relative to control; format: functional, Canis lupus familiaris; conditions: dose mg/kg 50-100; procedure, shortened: as §1
Canis familiaris [27] = assay: Bronchodilator activity in dog assessed as degree of inhibition of carbachol or histamine-induced bronchoconstriction at 300 to 1200 mg/kg, it relative to control; format: functional, Canis lupus familiaris; conditions: dose mg/kg 300-1200; route endotracheal; procedure, shortened: as §2
Canis familiaris [28] = assay: Bronchodilator activity in dog assessed as degree of inhibition of carbachol or histamine-induced bronchoconstriction at 100 to 200 mg/kg, iv relative to control; format: functional, Canis lupus familiaris; conditions: dose mg/kg 100-200; procedure, shortened: as §2
Canis familiaris [29] = assay: Bronchodilator activity in dog assessed as time of inhibition of carbachol or histamine-induced bronchoconstriction at 300 to 1200 mg/kg, it relative to control; format: functional, Canis lupus familiaris; conditions: dose mg/kg 300-1200; route endotracheal; procedure, shortened: as §4
Canis familiaris [30] = assay: Bronchodilator activity in dog assessed as time of inhibition of carbachol or histamine-induced bronchoconstriction at 100 to 200 mg/kg, iv relative to control; format: functional, Canis lupus familiaris; conditions: dose mg/kg 100-200; procedure, shortened: as §4
Canis familiaris [31] = assay: Cardiotoxicity in spontaneously respiring dog assessed as degree of increase in heart rate at 100 to 200 mg/kg, iv relative to control; format: toxicity, organism-based, Canis lupus familiaris; design: dose 100-200 mg/kg, route intravenous; conditions: in vivo; procedure, shortened: as §3

## CCC(C)C(=O)Oc1ccc([C@@H](O)CNC(C)(C)C)cc1OC(=O)C(C)CC.Cl (stereo not given in full)
Canis familiaris [1]
  Time: <1 h
Canis familiaris [2]
  inhibition (INH): 45%

## CC(C)(C)CC(=O)Oc1ccc([C@@H](O)CNC(C)(C)C)cc1O.CS(=O)(=O)O
Canis familiaris [3]
  Time: >3 h
Canis familiaris [4]
  inhibition in vivo at 5 mg/kg: 45%

## CS(=O)(=O)O.Cc1ccc(C(=O)Oc2ccc([C@@H](O)CNC(C)(C)C)cc2O)cc1
Canis familiaris [5]
  inhibition (INH): 45%
Canis familiaris [6]
  Time: <2 h
Canis familiaris [7]
  Activity: 40 beats/min
Canis familiaris [8]
  Time: < 0.5 h
Canis familiaris [1]
  Time: >3 h
Canis familiaris [2]
  inhibition (INH): 45%

## CC(C)CC(=O)Oc1ccc([C@@H](O)CNC(C)(C)C)cc1OC(=O)CC(C)C.Cl
Canis familiaris [9]
  Time: < 3 h
Canis familiaris [10]
  Time: <2 h
Canis familiaris [11]
  inhibition (INH): 45%
Canis familiaris [12]
  Time: < 1 h
Canis familiaris [13]
  Time: 3 h
Canis familiaris [14]
  inhibition (INH): >70%
Canis familiaris [15]
  Time: <2 h
Canis familiaris [16]
  Activity: 40 beats/min
Canis familiaris [17]
  Activity: 20 beats/min
Canis familiaris [18]
  inhibition (INH): >70%

## CC(C)(C)NC[C@H](O)c1ccc(OC(=O)C(C)(C)C)c(O)c1.CS(=O)(=O)O
Canis familiaris [19]
  Time: < 0.5 h
Canis familiaris [20]
  Activity: 40%
Canis familiaris [21]
  inhibition (INH): 45%
Canis familiaris [22]
  Time: <2 h

## CS(=O)(=O)O.Cc1cccc(C(=O)Oc2ccc([C@@H](O)CNC(C)(C)C)cc2O)c1
Canis familiaris [5]
  inhibition (INH): >70%
Canis familiaris [23]
  inhibition (INH): >70%
Canis familiaris [6]
  Time: <2 h
Canis familiaris [24]
  Activity: 40 beats/min
Canis familiaris [25]
  Time: < 0.5 h
Canis familiaris [26]
  Time: <2 h

## CS(=O)(=O)O.Cc1ccccc1C(=O)Oc1ccc([C@@H](O)CNC(C)(C)C)cc1OC(=O)c1ccccc1C
Canis familiaris [27]
  inhibition (INH): 20%
Canis familiaris [28]
  inhibition (INH): 20%
Canis familiaris [29]
  Time: <3 h
Canis familiaris [30]
  Time: <4 h
Canis familiaris [31]
  Activity: 20%
